{"source": "ChEMBL document CHEMBL1147969", "about": "“Synthesis of some novel heterocyclic compounds derived from diflunisal hydrazide as potential anti-infective and anti-inflammatory agents” (2007)", "key": {"[1]": {"test_system": "Trichophyton rubrum", "assay": "Antifungal activity against Trichophyton rubrum after 72 hrs by agar dilution method", "format": "functional", "outline": "(§1)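 Fungal isolates were screened on agar dilution plates. Test agents in 10% DMSO were mixed into potato dextrose agar containing 0.5% v/v Tween 20, over a range of 7.8–500. Plates were spot-inoculated with 10^4 spore/mL and held 72 h, at 27 °C for plant isolates or 37 °C for clinical isolates. MIC was the lowest concentration with no growth. Each test was repeated at least twice.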"}, "[2]": {"test_system": "Proteus vulgaris", "assay": "Antimicrobial activity against Proteus vulgaris A161 […]", "format": "functional", "outline": "(§2)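 For broth microdilution, inocula came from 12 h broth cultures adjusted to 0.5 McFarland. Test agents in 10% DMSO were serially diluted twofold (7.8–500) in nutrient broth. Wells were shaken 20 s at 300 rpm and incubated 24 h. Clear wells were plated on nutrient agar to check growth. MIC was the lowest concentration inhibiting growth. Each compound was screened twice per organism.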"}, "[3]": {"test_system": "Mus musculus", "assay": "Antiinflammatory activity against BALB/c mouse assessed as inhibition of carrageenan-induced paw edema at 50 mg/kg, po after 4 hrs", "format": "functional", "outline": "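Mice were fasted on the last day (water only) and dosed by gavage at 50 mg/kg, suspended in 0.5% methyl cellulose; controls got vehicle, six mice per group. After 60 min, 0.5 mg/mL carrageenan in saline was injected subplantar into the right hind paw, with saline in the left. The right–left thickness difference was read by microcaliper at 4 h. % inhibition = (n−n0)/n×100 versus control.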"}, "[4]": {"test_system": "Proteus vulgaris", "assay": "Antimicrobial activity against Proteus vulgaris KUKEM1329 by disk diffusion method at 300 ug/disc", "format": "functional", "outline": "as §2"}, "[5]": {"test_system": "Aspergillus flavus", "assay": "Antifungal activity against Aspergillus flavus after 72 hrs by agar dilution method", "format": "functional", "outline": "as §1"}, "[6]": {"test_system": "Coxsackievirus B4", "assay": "Antiviral activity against Coxsackie virus B4-induced cytopathogenicity at 16 ug/mL", "format": "functional, organism-based"}, "[7]": {"test_system": "Aspergillus flavus", "assay": "Antifungal activity against Aspergillus flavus at 300 ug/disc after 72 hrs by disk diffusion method", "format": "functional", "outline": "(§3)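 Disc diffusion was run on potato dextrose agar seeded with 10^4 spore/mL. 6 mm discs each carried 300 per disc of test agent. DMSO-impregnated discs served as negative controls. Plates were incubated 72 h, at 27 °C for plant-associated isolates or 37 °C for clinical isolates. The read-out was inhibition zone diameter in mm. Each assay was repeated twice.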"}, "[8]": {"test_system": "Aspergillus versicolor", "assay": "Antifungal activity against Aspergillus variecolor after 72 hrs by agar dilution method", "format": "functional", "outline": "as §1"}, "[9]": {"test_system": "Trichophyton rubrum", "assay": "Antifungal activity against Trichophyton rubrum at 300 ug/disc after 72 hrs by disk diffusion method", "format": "functional", "outline": "as §3"}, "[10]": {"test_system": "Mus musculus", "assay": "Antinociceptive activity against mouse assessed as paw withdrawal latency at 50 mg/kg, po after 60 mins by hot plate test", "format": "functional", "outline": "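Hot plate was set at 55 °C. Latency to jumping or hind-paw licking was recorded before and 60 min after oral dosing at 50 mg/kg, or vehicle, with a 30 s cutoff. Groups had at least eight mice each. Testing was done between 2:00 and 4:00 pm.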"}, "[11]": {"test_system": "Aspergillus versicolor", "assay": "Antifungal activity against Aspergillus variecolor at 300 ug/disc after 72 hrs by disk diffusion method", "format": "functional", "outline": "as §3"}, "[12]": {"test_system": "Human alphaherpesvirus 2", "assay": "Antiviral activity against HSV2-induced cytopathogenicity at 16 ug/mL", "format": "functional, organism-based"}, "[13]": {"test_system": "Proteus vulgaris", "assay": "Antimicrobial activity against Proteus vulgaris A161 by disk diffusion method at 10 ug/disc", "format": "functional", "settings": "read-out: IZ"}, "[14]": {"test_system": "Proteus vulgaris", "assay": "Antimicrobial activity against Proteus vulgaris KUKEM1329 by disk diffusion method at 10 ug/disc", "format": "functional", "settings": "read-out: IZ"}, "[15]": {"test_system": "Streptococcus pyogenes", "assay": "Antimicrobial activity against Streptococcus pyogenes KUKEM676 by disk diffusion method at 10 ug/disc", "format": "functional", "settings": "read-out: IZ"}, "[16]": {"test_system": "Streptococcus pyogenes", "assay": "Antimicrobial activity against Streptococcus pyogenes ATCC 176 by disk diffusion method at 10 ug/disc", "format": "functional", "settings": "read-out: IZ"}, "[17]": {"test_system": "Enterococcus faecalis", "assay": "Antimicrobial activity against Enterococcus faecalis ATCC […] by microwell dilution method", "format": "functional", "outline": "as §2"}, "[18]": {"test_system": "Streptococcus pyogenes", "assay": "Antimicrobial activity against Streptococcus pyogenes ATCC 176 by microwell dilution method", "format": "functional", "outline": "as §2"}, "[19]": {"test_system": "Streptococcus pyogenes", "assay": "Antimicrobial activity against Streptococcus pyogenes KUKEM676 by microwell dilution method", "format": "functional", "outline": "as §2"}, "[20]": {"test_system": "Streptococcus pyogenes", "assay": "Antimicrobial activity against Streptococcus pyogenes KUKEM676 by disk diffusion method at 300 ug/disc", "format": "functional", "outline": "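Mueller-Hinton agar was spread with 10^8 CFU/mL bacteria. 6 mm discs held 300 per disc of test agent, with DMSO discs as negative controls. Plates were incubated 24 h, at 37 °C for clinical strains or 27 °C for plant-associated strains. Zone of inhibition diameter in mm was measured. Each assay was repeated twice.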"}, "[21]": {"test_system": "Human alphaherpesvirus 1", "assay": "Antiviral activity against TK positive HSV1 KOS-induced cytopathogenicity at 16 ug/mL", "format": "functional, organism-based"}}, "note": "Calls of active or inactive are those of the source.", "data": [{"smiles": "CCn1c(-c2cc(-c3ccc(F)cc3F)ccc2O)n[nH]c1=S", "values": [{"measurement": "inhibition zone (IZ)", "setting": "[1]", "value": 16, "unit": "mm"}, {"measurement": "inhibition zone (IZ)", "setting": "[2]", "value": 9, "unit": "mm"}, {"measurement": "inhibition in vivo at 50 mg/kg", "setting": "[3]", "value": 46.2, "unit": "%"}, {"measurement": "inhibition zone (IZ)", "setting": "[4]", "value": 9, "unit": "mm"}, {"measurement": "inhibition zone (IZ)", "setting": "[5]", "value": 16, "unit": "mm"}, {"measurement": "Activity", "setting": "[6]", "value": "Active"}, {"measurement": "MIC", "setting": "[7]", "value": 31.2, "unit": "µg/mL"}, {"measurement": "inhibition zone (IZ)", "setting": "[8]", "value": 14, "unit": "mm"}, {"measurement": "MIC", "setting": "[9]", "value": 15.2, "unit": "µg/mL"}, {"measurement": "Paw withdrawal latency", "setting": "[10]", "value": 17.1, "unit": "s"}, {"measurement": "MIC", "setting": "[11]", "value": 31.2, "unit": "µg/mL"}]}, {"smiles": "C=CCNc1nnc(-c2cc(-c3ccc(F)cc3F)ccc2O)o1", "values": [{"measurement": "inhibition in vivo at 50 mg/kg", "setting": "[3]", "value": 36.6, "unit": "%"}, {"measurement": "Activity", "setting": "[12]", "value": "Active"}, {"measurement": "Paw withdrawal latency", "setting": "[10]", "value": 9.8, "unit": "s"}]}, {"smiles": "Cc1ccc(-n2c(-c3cc(-c4ccc(F)cc4F)ccc3O)n[nH]c2=S)cc1", "values": [{"measurement": "inhibition in vivo at 50 mg/kg", "setting": "[3]", "value": 51.6, "unit": "%"}, {"measurement": "Paw withdrawal latency", "setting": "[10]", "value": 14.2, "unit": "s"}]}, {"smiles": "COc1ccc(Nc2nnc(-c3cc(-c4ccc(F)cc4F)ccc3O)o2)cc1", "values": [{"measurement": "inhibition in vivo at 50 mg/kg", "setting": "[3]", "value": 35.3, "unit": "%"}, {"measurement": "Paw withdrawal latency", "setting": "[10]", "value": 12, "unit": "s"}]}, {"smiles": "O=C(O)c1cc(-c2ccc(F)cc2F)ccc1O", "note": "[DIFLUNISAL]", "values": [{"measurement": "inhibition in vivo at 50 mg/kg", "setting": "[3]", "value": 24.2, "unit": "%"}, {"measurement": "Paw withdrawal latency", "setting": "[10]", "value": 19.1, "unit": "s"}]}, {"smiles": "CCNc1nnc(-c2cc(-c3ccc(F)cc3F)ccc2O)o1", "values": [{"measurement": "inhibition in vivo at 50 mg/kg", "setting": "[3]", "value": 36.8, "unit": "%"}, {"measurement": "Paw withdrawal latency", "setting": "[10]", "value": 11, "unit": "s"}]}, {"smiles": "CC1COc2c(N3CCN(C)CC3)c(F)cc3c(=O)c(C(=O)O)cn1c23", "note": "(centres undefined) [OFLOXACIN]", "values": [{"measurement": "zone of inhibition at 10 µg/disc", "setting": "[13]", "value": 12, "unit": "mm"}, {"measurement": "zone of inhibition at 10 µg/disc", "setting": "[14]", "value": 13, "unit": "mm"}, {"measurement": "zone of inhibition at 10 µg/disc", "setting": "[15]", "value": 13, "unit": "mm"}, {"measurement": "zone of inhibition at 10 µg/disc", "setting": "[16]", "value": 10, "unit": "mm"}]}, {"smiles": "COc1ccc(-n2c(-c3cc(-c4ccc(F)cc4F)ccc3O)n[nH]c2=S)cc1", "values": [{"measurement": "inhibition zone (IZ)", "setting": "[17]", "value": 12, "unit": "mm"}, {"measurement": "inhibition zone (IZ)", "setting": "[18]", "value": 10, "unit": "mm"}, {"measurement": "inhibition in vivo at 50 mg/kg", "setting": "[3]", "value": 53.5, "unit": "%"}, {"measurement": "inhibition zone (IZ)", "setting": "[4]", "value": 10, "unit": "mm"}, {"measurement": "inhibition zone (IZ)", "setting": "[19]", "value": 9, "unit": "mm"}, {"measurement": "Paw withdrawal latency", "setting": "[10]", "value": 15, "unit": "s"}, {"measurement": "MIC", "setting": "[20]", "value": 125, "unit": "µg/mL"}]}, {"smiles": "Oc1ccc(-c2ccc(F)cc2F)cc1-c1nnc(NC2CCCCC2)s1", "values": [{"measurement": "inhibition in vivo at 50 mg/kg", "setting": "[3]", "value": 41.4, "unit": "%"}, {"measurement": "Paw withdrawal latency", "setting": "[10]", "value": 12.5, "unit": "s"}]}, {"smiles": "Cn1c(-c2cc(-c3ccc(F)cc3F)ccc2O)n[nH]c1=S", "values": [{"measurement": "inhibition zone (IZ)", "setting": "[2]", "value": 10, "unit": "mm"}, {"measurement": "inhibition in vivo at 50 mg/kg", "setting": "[3]", "value": 56.9, "unit": "%"}, {"measurement": "inhibition zone (IZ)", "setting": "[4]", "value": 8, "unit": "mm"}, {"measurement": "Paw withdrawal latency", "setting": "[10]", "value": 16.4, "unit": "s"}]}, {"smiles": "Oc1ccc(-c2ccc(F)cc2F)cc1-c1n[nH]c(=S)n1-c1ccccc1", "values": [{"measurement": "inhibition in vivo at 50 mg/kg", "setting": "[3]", "value": 36.3, "unit": "%"}, {"measurement": "Activity", "setting": "[21]", "value": "Active"}, {"measurement": "Paw withdrawal latency", "setting": "[10]", "value": 16, "unit": "s"}]}, {"smiles": "Oc1ccc(-c2ccc(F)cc2F)cc1-c1nnc(NC2CCCCC2)o1", "values": [{"measurement": "inhibition in vivo at 50 mg/kg", "setting": "[3]", "value": 23.8, "unit": "%"}, {"measurement": "Paw withdrawal latency", "setting": "[10]", "value": 12, "unit": "s"}]}]}
